For data set [1], the system named is Rattus norvegicus. Briefly: Antiinflammatory activity in albino rat assessed as inhibition of carrageenan-induced paw edema at 0.28 mmol/kg, po administered 30 mins before carrageenan challenge measured after 1 hr relative to control. The format is functional. The essentials:
(§1)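 Male albino rats, n = 4 per group. Dosed orally as a suspension in 0.5% w/v CMC in water; controls received CMC alone. 0.1 mL of freshly prepared 1% carrageenan in saline was injected subplantar into the right hind paw 30 min after dosing, with saline in the left paw. Right paw thickness was read by Vernier caliper before and at 1–5 h. Result is % decrease in edema vs control, mean ± S.E.M.; one-way ANOVA.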
Background: Carrageenan injected into the paw causes an acute inflammation.

Data set [2] concerns Rattus norvegicus. Briefly: Antiinflammatory activity in albino rat assessed as inhibition of carrageenan-induced paw edema at 0.28 mmol/kg, po administered 30 mins before carrageenan challenge measured after 2 hrs relative to control. The format is functional. The essentials: as §1
Data set [3] relates to Rattus norvegicus. Description: Antiinflammatory activity in albino rat assessed as inhibition of carrageenan-induced paw edema at 0.28 mmol/kg, po administered 30 mins before carrageenan challenge measured after 3 hrs relative to control. The format is functional. The essentials: as §1
Data set [4] deals with Rattus norvegicus. Description: Antiinflammatory activity in albino rat assessed as inhibition of carrageenan-induced paw edema at 0.28 mmol/kg, po administered 30 mins before carrageenan challenge measured after 4 hrs relative to control. In kind it is functional. The essentials:
as §1

Data set [5] has as its system Rattus norvegicus. Briefly: Antiinflammatory activity in albino rat assessed as inhibition of carrageenan-induced paw edema at 0.28 mmol/kg, po administered 30 mins before carrageenan challenge measured after 5 hrs relative to control. The format is functional. The essentials: as §1
In data set [6] the test system is Rattus norvegicus. Description: Ulcerogenic effect in albino rat assessed as ulcer index at 0.28 mmol/kg, po. The format is toxicity, organism-based. Conditions: in vivo. The essentials: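 Rat gastric ulcers were graded by area: level I <1 mm², level II 1–3 mm², level III >3 mm². Ulcer index = 1×(level I count) + 2×(level II) + 3×(level III). Reported as mean ± S.E.M., n = 4.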

Data set [7] concerns Rattus norvegicus. Briefly: Antiinflammatory activity in albino rat assessed as inhibition of carrageenan-induced paw edema at 0.28 mmol/kg, po administered 30 mins before carrageenan challenge measured after 3 hrs relative to indomethacin. The note with it: read-out: INH. In kind it is functional. In a few lines:
(§2)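 Calculated from the 3 h % edema inhibition in carrageenan paw edema (male albino rats, oral dosing in 0.5% CMC 30 min before 1% carrageenan subplantar injection). Expressed as % of the inhibition given by the reference drug in the same assay.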

The test system of data set [8] is Rattus norvegicus. Briefly: Antiinflammatory activity in albino rat assessed as inhibition of carrageenan-induced paw edema at 0.28 mmol/kg, po administered 30 mins before carrageenan challenge measured after 3 hrs relative to celecoxib. The format is functional. Conditions: read-out: INH. The essentials: as §2
The target in data set [9] is T1, Prostaglandin G/H synthase 1 (Ovis aries, UniProt P05979).
T1 sequence (P05979 whole entry): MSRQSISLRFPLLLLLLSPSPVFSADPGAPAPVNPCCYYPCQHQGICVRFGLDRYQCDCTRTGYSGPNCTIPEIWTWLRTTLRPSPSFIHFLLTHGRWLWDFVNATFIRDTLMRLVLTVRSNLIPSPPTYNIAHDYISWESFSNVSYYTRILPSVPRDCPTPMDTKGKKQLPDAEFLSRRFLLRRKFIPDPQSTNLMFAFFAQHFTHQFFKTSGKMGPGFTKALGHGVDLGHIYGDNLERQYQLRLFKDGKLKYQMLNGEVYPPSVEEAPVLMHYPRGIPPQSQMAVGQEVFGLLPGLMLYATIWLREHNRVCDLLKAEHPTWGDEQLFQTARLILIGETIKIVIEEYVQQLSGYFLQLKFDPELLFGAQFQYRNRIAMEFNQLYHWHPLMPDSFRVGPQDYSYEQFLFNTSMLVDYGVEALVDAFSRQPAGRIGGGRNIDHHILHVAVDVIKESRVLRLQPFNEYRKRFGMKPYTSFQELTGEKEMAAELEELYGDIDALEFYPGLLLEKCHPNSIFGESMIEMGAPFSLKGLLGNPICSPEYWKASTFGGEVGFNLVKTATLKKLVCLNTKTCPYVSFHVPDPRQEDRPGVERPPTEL
Description: Inhibition of ovine COX1 assessed as prostaglandin F2alpha level.

The target in data set [10] is T2, Prostaglandin G/H synthase 2 (Homo sapiens, UniProt P35354).
T2 sequence (P35354 whole entry): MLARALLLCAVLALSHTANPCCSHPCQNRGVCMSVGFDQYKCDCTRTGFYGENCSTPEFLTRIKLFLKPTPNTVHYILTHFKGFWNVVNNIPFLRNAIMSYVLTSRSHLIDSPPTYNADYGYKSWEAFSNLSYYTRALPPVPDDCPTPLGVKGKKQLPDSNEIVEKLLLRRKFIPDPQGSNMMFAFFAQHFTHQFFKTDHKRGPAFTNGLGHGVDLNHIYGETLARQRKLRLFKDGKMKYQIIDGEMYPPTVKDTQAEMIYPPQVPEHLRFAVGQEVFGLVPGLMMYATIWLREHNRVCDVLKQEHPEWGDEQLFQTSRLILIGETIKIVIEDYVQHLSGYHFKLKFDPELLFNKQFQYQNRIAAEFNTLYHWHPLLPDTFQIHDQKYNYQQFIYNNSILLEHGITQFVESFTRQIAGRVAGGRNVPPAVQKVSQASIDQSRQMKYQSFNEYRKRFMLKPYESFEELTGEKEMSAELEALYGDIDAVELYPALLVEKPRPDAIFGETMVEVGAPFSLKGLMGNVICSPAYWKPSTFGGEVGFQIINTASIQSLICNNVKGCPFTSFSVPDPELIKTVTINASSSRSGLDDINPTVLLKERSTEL
Description: Inhibition of human recombinant COX2 assessed as prostaglandin F2alpha level.

Six molecules from ChEMBL document CHEMBL3232916, “1-(4-Methoxyphenyl)-5-(3,4,5-trimethoxyphenyl)-1H-1,2,4-triazole-3-carboxamides: synthesis, molecular modeling, evaluation of their anti-inflammatory activity and ulcerogenicity” (Eur J Med Chem, 2014) can be followed below.

Regarding `COc1ccc(-n2nc(C(=O)Nc3ccc(C(=O)O)cc3)nc2-c2cc(OC)c(OC)c(OC)c2)cc1`, the inhibition in vivo at 280 µmol/kg was 50% in the data set on Rattus norvegicus [1]; 57% in the data set with Rattus norvegicus [2]; 74% with Rattus norvegicus [3]; 69% in the data set on Rattus norvegicus [4]; 60% with Rattus norvegicus [5]. Moreover, the UI with Rattus norvegicus [6] was found to be 12. In the data set with Rattus norvegicus [7], the paw edema inhibition relative to indomethacin at 280 µmol/kg was found to be 95%. Besides, in the data set with Rattus norvegicus [8], the paw edema inhibition relative to celecoxib at 280 µmol/kg amounted to 109%.
Turning to `COc1ccc(-n2nc(C(=O)Nc3ccc(Br)cc3)nc2-c2cc(OC)c(OC)c(OC)c2)cc1`, the inhibition in vivo at 280 µmol/kg with Rattus norvegicus [1] is 40%; with Rattus norvegicus [2], 50%; in the data set with Rattus norvegicus [3] it was 66%; with Rattus norvegicus [4], 59%; in the data set on Rattus norvegicus [5], 57%. For the same molecule, in the data set on Rattus norvegicus [6], the UI came to 1.8. Besides, the paw edema inhibition relative to indomethacin at 280 µmol/kg in the data set on Rattus norvegicus [7] amounted to 85%. In addition, the paw edema inhibition relative to celecoxib at 280 µmol/kg in the data set with Rattus norvegicus [8] was 97%. In addition, the IC50 in [9] and in [10] was more than 100 µM each time.
As to `COc1ccc(-n2nc(C(=O)Nc3cccc(C(F)(F)F)c3)nc2-c2cc(OC)c(OC)c(OC)c2)cc1`, the inhibition in vivo at 280 µmol/kg in the data set with Rattus norvegicus [1] was found to be 48%; in the data set with Rattus norvegicus [2], 55%; in the data set with Rattus norvegicus [3], 65%; with Rattus norvegicus [4] it was 56%; with Rattus norvegicus [5], 50%. Besides, the UI in the data set with Rattus norvegicus [6] is 5. For the same molecule, the paw edema inhibition relative to indomethacin at 280 µmol/kg in the data set on Rattus norvegicus [7] worked out at 83%. Besides, the paw edema inhibition relative to celecoxib at 280 µmol/kg in the data set with Rattus norvegicus [8] came to 96%.
Regarding `COc1ccc(-n2nc(C(=O)Nc3ccccc3OC)nc2-c2cc(OC)c(OC)c(OC)c2)cc1`, the inhibition in vivo at 280 µmol/kg came out at 52% in the data set with Rattus norvegicus [1]; 57% in the data set with Rattus norvegicus [2]; 30% in the data set with Rattus norvegicus [3]; 24% in the data set on Rattus norvegicus [4]; 10% in the data set on Rattus norvegicus [5]. The UI in the data set on Rattus norvegicus [6] is on record as 5. The paw edema inhibition relative to indomethacin at 280 µmol/kg in the data set with Rattus norvegicus [7] was 38%. The paw edema inhibition relative to celecoxib at 280 µmol/kg with Rattus norvegicus [8] worked out at 44%.
Take `COc1ccc(-n2nc(C(=O)Nc3ccc(O)cc3)nc2-c2cc(OC)c(OC)c(OC)c2)cc1`: the inhibition in vivo at 280 µmol/kg with Rattus norvegicus [1] was found to be 36%; with Rattus norvegicus [2] it was 35%; with Rattus norvegicus [3], 50%; with Rattus norvegicus [4], 37%; in the data set on Rattus norvegicus [5] it was 27%. Also, in the data set on Rattus norvegicus [6], the UI was 1. In addition, in the data set on Rattus norvegicus [7], the paw edema inhibition relative to indomethacin at 280 µmol/kg was 64%. Further, the paw edema inhibition relative to celecoxib at 280 µmol/kg in the data set with Rattus norvegicus [8] was 74%.
Consider `COc1ccc(-n2nc(C(=O)Nc3ccc(Cl)cc3)nc2-c2cc(OC)c(OC)c(OC)c2)cc1`, for which the inhibition in vivo at 280 µmol/kg with Rattus norvegicus [1] worked out at 55%; with Rattus norvegicus [2], 70%; in the data set with Rattus norvegicus [3] it was 78%; with Rattus norvegicus [4] it was 75%; in the data set on Rattus norvegicus [5] it was 70%. The UI in the data set on Rattus norvegicus [6] was determined as 5. For the same molecule, in the data set on Rattus norvegicus [7], the paw edema inhibition relative to indomethacin at 280 µmol/kg stood at 100%. Further, the paw edema inhibition relative to celecoxib at 280 µmol/kg in the data set with Rattus norvegicus [8] amounted to 115%. For the same molecule, the IC50 in data set [9] and in [10] was more than 100 µM throughout.

A word on the inhibition in vivo: it is the percentage by which the read-out fell short of the control. Broadly, the IC50 is the concentration at which inhibition is half-maximal.
